Results published in ChEMBL document CHEMBL4020823, “Highly Selective, Potent, and Oral mTOR Inhibitor for Treatment of Cancer as Autophagy Inducer” (J Med Chem, 2018).
Active and inactive are the calls of the source. The rule behind the calls is not given here.

Key:
[1] = test system: MDA-MB-231; test: Cell cycle arrest in human MDA-MB-231 cells assessed as accumulation at G0/G1 phase at 0.25 to 0.5 uM after 24 hrs by propidium iodide-staining based flow cytometric analysis; type: functional
Procedure, shortened: (§1)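 Cells were seeded at 5 × 10^5 cells/mL. At 24 h after plating they were treated with increasing concentrations for 24 h, washed in PBS, and fixed in ice-cold 70% ethanol for at least 24 h. They were stained with propidium iodide plus RNase A for 30 min at 37 °C and analysed by flow cytometry for phase distribution.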

[2] = species: Homo sapiens; test: Inhibition of mTORC1 in human MDA-MB-231 cells assessed as reduction in 4E-BP1 phosphorylation at Ser65 residues at 0.25 to 0.5 uM by Western blot analysis; type: cell-based
Procedure, shortened: (§2)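 Cells treated with the indicated concentrations, then whole-cell lysates immunoblotted. mTORC1 activity read as S6 and 4E-BP1 phosphorylation; mTORC2 activity read as AKT Ser473 phosphorylation. Blocking in 5% skim milk, primary antibodies at 4 °C overnight, peroxidase-conjugated secondary, ECL detection.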

[3] = test system: OVCAR-5; test: Growth inhibition of human OVCAR5 cells after 72 hrs by CCK8 assay; type: functional, cell-based; settings: OVCAR-5, 72 h
Procedure, shortened: (§3)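 Cells were seeded at 2000–3000 per well and grown 24 h in serum-containing medium. They were then exposed to serially diluted compound for 72 h at 37 °C, 5% CO2. CCK8 reagent was added for 1–4 h and absorbance read at 450 nm. Inhibition = (AC − AS)/(AC − Ab) × 100%. IC50 is the average of at least three independent determinations.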

[4] = Clearance in Sprague-Dawley rat at 20 mg/kg, po administered as single dose by HPLC analysis; type: ADME, organism-based; settings: in vivo
Procedure, shortened: (§4)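 Rats fasted overnight, then given one 20 mg/kg dose either iv or po. Blood was collected and centrifuged at once to obtain plasma. Plasma drug levels were measured by HPLC, and PK parameters were derived from the concentration-time data.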

[5] = test system: NCI-H460; test: Growth inhibition of human H460 cells after 72 hrs by CCK8 assay; type: functional, cell-based; settings: NCI-H460, 72 h; procedure, shortened: as §3
[6] = Half life in Sprague-Dawley rat at 20 mg/kg, iv administered as single dose by HPLC analysis; type: ADME, organism-based; settings: in vivo; procedure, shortened: as §4
[7] = test system: Mus musculus; test: Down regulation of AKT phosphorylation at Ser473 residues in human T47D cells xenografted in BALB/c nude mouse administered via oral gavage after 3 weeks by hematoxylin and eosine staining based light microscopic assay; type: functional, cell-based
Procedure, shortened: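 Tumours from the oral 3-week T-47D xenograft study were formalin-fixed, paraffin-embedded and cut into 5 μm sections. Sections were deparaffinized, rehydrated and incubated overnight at 4 °C with phospho-specific primary antibody at 1:100. Biotin secondary was applied for 1 h at room temperature, then ABC-peroxidase/DAB with hematoxylin counterstain. Sections were viewed by light microscopy.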

[8] = test system: HeLa; test: Induction of autophagy in human HeLa cells assessed as increase in LC3-2 level at 1 to 2 uM after 48 hrs by Western blot analysis; type: functional, cell-based
Procedure, shortened: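 Cells were treated for 48 h (2 days) with varying concentrations. Whole-cell lysates were immunoblotted for LC3B-II with β-actin as the internal control. Membranes were blocked in 5% skim milk, incubated with primary antibody overnight at 4 °C, then with peroxidase-conjugated secondary, and developed by ECL.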

[9] = species: Homo sapiens; test: Inhibition of mTORC2 in human MCF7 cells assessed as reduction in AKT phosphorylation at Ser473 residues at 0.25 to 0.5 uM by Western blot analysis; type: cell-based; procedure, shortened: as §2
[10] = test system: SiHa; test: Cell cycle arrest in human SiHa cells assessed as decrease in S-phase at 0.25 to 0.5 uM after 24 hrs by propidium iodide-staining based flow cytometric analysis; type: functional; procedure, shortened: as §1
[11] = target: ATR/ATRIP (Homo sapiens) (UniProt Q13535+Q8WXE1); test: Inhibition of full length recombinant human ATR /ATRIP at 1 uM relative to control; type: protein-complex assay
Procedure, shortened: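 Eurofins KinaseProfiler panel with compound at a single 1 μM concentration. ATP at the Km of each kinase. Result is % inhibition, mean of two independent experiments.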

[12] = test system: Mus musculus; test: Up regulation of LC3B levels in human T47D cells xenografted in BALB/c nude mouse administered via oral gavage after 3 weeks by hematoxylin and eosine staining based light microscopic assay; type: functional, cell-based
Procedure, shortened: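 Tumors taken from daily-dosed T-47D xenograft mice, formalin-fixed and paraffin-embedded, cut into 5 μm sections. Sections deparaffinized, rehydrated, and incubated overnight at 4 °C with anti-LC3B at 1:100. Then biotin-labeled secondary for 1 h at room temperature, ABC-peroxidase with DAB, hematoxylin counterstain. Read by light microscopy.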

[13] = test system: Rattus norvegicus; test: Apparent volume of distribution at steady state in Sprague-Dawley rat at 20 mg/kg, po administered as single dose by HPLC analysis; type: ADME, organism-based; settings: in vivo; procedure, shortened: as §4
[14] = species: Homo sapiens; test: Inhibition of mTORC1 in human T47D cells assessed as reduction in 4E-BP1 phosphorylation at Thr37/46 residues at 0.25 to 0.5 uM by Western blot analysis; type: cell-based; procedure, shortened: as §2
[15] = test system: SiHa; test: Induction of autophagy in human SiHa cells assessed as increase in LC3-2 level at 0.5 to 1 uM after 48 hrs by Western blot analysis; type: functional, cell-based
Procedure, shortened: (§5)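 Cells treated with test agents at several concentrations for 2 days (48 h). LC3B-II detected by Western blot on lysates, with β-actin as internal control. Membranes blocked in 5% skim milk, primary antibodies at 4 °C overnight, peroxidase-conjugated anti-mouse or anti-rabbit IgG secondary, ECL detection.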

[16] = test system: HeLa; test: Growth inhibition of human HeLa cells after 72 hrs by CCK8 assay; type: functional, cell-based; procedure, shortened: as §3
[17] = test system: HeLa; test: Induction of autophagy in human HeLa cells assessed as increase in LC3-2 puncta level after 48 hrs by immunofluorescence staining based microscopic analysis; type: functional, cell-based
Procedure, shortened: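 Cells were grown on glass coverslips and exposed to inhibitor for 48 h. They were fixed in 4% paraformaldehyde, permeabilized with 0.15% Triton X-100 and blocked in 4% BSA/PBS for 1 h. Anti-LC3B was applied overnight at 1:200, followed by FITC secondary and DAPI nuclear stain. LC3B-II puncta were counted by fluorescence microscopy.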

[18] = Half life in Sprague-Dawley rat at 20 mg/kg, po administered as single dose by HPLC analysis; type: ADME, organism-based; settings: in vivo; procedure, shortened: as §4
[19] = target: Serine/threonine-protein kinase mTOR (Homo sapiens, UniProt P42345); test: Inhibition of N-terminal FLAG-tagged recombinant human mTOR (1362 to end residues)
[20] = test system: T47D; test: Induction of autophagy in human T47D cells assessed as increase in LC3-2 level at 0.25 to 0.5 uM after 48 hrs by Western blot analysis; type: functional, cell-based; procedure, shortened: as §5
[21] = Volume of distribution at steady state in Sprague-Dawley rat at 20 mg/kg, iv administered as single dose by HPLC analysis; type: ADME, organism-based; settings: in vivo, read-out: Vdss
Procedure, shortened: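 Rats fasted overnight, then given a single 20 mg/kg dose either iv or po. Blood collected and centrifuged immediately to obtain plasma. Plasma drug levels measured by HPLC, and pharmacokinetic parameters derived from both routes.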

[22] = test system: HeLa; test: Cell cycle arrest in human HeLa cells assessed as accumulation at G0/G1 phase at 0.5 to 1 uM after 24 hrs by propidium iodide-staining based flow cytometric analysis; type: functional; procedure, shortened: as §1
[23] = test system: MDA-MB-231; test: Induction of autophagy in human MDA-MB-231 cells assessed as increase in LC3-2 level at 0.25 to 0.5 uM after 48 hrs by Western blot analysis; type: functional, cell-based; procedure, shortened: as §5

Sequence of ATR/ATRIP (Homo sapiens) (Q13535 whole entry, looked up): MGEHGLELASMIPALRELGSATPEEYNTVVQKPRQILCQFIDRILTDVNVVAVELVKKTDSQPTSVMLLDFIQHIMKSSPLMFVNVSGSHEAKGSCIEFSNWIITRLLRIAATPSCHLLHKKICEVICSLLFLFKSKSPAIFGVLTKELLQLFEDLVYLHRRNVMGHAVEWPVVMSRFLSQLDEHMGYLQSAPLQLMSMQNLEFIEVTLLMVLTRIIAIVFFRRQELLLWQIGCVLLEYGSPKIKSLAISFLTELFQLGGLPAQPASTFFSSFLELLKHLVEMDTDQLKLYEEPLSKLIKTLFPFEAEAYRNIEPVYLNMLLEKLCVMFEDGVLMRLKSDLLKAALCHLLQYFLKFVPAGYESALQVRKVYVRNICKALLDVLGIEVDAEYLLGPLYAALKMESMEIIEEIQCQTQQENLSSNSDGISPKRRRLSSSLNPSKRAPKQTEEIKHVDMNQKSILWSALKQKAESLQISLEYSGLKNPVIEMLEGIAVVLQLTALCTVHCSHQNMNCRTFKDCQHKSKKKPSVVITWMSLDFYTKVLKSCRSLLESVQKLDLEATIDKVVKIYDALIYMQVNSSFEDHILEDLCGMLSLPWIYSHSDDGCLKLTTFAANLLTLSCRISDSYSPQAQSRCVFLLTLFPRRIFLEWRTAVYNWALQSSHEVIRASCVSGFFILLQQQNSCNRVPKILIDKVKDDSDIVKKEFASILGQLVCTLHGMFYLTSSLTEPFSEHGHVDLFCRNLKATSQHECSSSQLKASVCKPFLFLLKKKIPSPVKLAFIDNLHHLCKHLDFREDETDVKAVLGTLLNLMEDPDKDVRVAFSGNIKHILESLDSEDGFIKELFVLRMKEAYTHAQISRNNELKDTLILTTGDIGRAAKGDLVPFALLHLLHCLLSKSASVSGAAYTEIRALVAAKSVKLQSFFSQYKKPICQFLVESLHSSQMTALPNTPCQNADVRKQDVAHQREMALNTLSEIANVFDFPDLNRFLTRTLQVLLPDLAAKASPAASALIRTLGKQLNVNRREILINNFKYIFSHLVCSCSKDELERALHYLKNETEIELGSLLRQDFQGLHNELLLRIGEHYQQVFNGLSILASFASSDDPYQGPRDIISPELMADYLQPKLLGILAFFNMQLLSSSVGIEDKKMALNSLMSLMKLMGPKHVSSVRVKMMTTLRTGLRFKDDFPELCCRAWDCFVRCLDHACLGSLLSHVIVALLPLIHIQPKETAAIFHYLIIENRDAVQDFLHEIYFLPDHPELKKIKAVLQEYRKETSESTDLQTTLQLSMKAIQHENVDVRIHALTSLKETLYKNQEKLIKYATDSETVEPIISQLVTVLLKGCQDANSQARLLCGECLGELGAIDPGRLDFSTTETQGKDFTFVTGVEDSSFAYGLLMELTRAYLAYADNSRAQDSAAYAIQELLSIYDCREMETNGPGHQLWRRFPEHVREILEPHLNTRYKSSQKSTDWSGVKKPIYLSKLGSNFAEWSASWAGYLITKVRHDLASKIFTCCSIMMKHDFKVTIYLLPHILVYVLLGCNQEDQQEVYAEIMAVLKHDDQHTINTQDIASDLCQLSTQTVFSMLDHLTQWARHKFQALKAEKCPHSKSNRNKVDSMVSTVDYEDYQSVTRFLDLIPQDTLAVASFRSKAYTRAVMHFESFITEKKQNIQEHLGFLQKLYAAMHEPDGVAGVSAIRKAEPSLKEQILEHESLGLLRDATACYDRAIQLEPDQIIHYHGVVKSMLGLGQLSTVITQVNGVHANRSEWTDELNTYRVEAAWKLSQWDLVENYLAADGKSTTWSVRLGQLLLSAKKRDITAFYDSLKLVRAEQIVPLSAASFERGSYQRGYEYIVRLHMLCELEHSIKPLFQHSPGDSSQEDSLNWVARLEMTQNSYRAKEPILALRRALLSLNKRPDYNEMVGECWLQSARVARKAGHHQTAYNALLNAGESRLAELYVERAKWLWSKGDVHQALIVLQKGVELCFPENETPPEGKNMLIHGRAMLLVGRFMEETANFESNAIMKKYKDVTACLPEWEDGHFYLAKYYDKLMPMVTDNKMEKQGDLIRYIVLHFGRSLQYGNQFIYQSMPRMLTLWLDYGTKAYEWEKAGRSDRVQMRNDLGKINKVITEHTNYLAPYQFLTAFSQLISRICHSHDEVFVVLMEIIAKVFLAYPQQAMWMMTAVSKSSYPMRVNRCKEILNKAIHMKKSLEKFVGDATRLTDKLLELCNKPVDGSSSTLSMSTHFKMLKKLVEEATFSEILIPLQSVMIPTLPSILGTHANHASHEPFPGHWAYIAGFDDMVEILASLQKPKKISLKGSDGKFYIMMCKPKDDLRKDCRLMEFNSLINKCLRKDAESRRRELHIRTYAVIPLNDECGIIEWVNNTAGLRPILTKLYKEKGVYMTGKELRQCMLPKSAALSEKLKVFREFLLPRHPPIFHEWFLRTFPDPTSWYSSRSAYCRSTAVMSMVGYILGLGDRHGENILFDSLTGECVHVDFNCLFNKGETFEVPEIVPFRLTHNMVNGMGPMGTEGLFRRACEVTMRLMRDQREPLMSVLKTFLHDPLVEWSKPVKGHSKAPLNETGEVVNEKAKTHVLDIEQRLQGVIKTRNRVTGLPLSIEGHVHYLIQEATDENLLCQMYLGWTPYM
Sequence of ATR/ATRIP (Homo sapiens) (Q8WXE1 whole entry, looked up): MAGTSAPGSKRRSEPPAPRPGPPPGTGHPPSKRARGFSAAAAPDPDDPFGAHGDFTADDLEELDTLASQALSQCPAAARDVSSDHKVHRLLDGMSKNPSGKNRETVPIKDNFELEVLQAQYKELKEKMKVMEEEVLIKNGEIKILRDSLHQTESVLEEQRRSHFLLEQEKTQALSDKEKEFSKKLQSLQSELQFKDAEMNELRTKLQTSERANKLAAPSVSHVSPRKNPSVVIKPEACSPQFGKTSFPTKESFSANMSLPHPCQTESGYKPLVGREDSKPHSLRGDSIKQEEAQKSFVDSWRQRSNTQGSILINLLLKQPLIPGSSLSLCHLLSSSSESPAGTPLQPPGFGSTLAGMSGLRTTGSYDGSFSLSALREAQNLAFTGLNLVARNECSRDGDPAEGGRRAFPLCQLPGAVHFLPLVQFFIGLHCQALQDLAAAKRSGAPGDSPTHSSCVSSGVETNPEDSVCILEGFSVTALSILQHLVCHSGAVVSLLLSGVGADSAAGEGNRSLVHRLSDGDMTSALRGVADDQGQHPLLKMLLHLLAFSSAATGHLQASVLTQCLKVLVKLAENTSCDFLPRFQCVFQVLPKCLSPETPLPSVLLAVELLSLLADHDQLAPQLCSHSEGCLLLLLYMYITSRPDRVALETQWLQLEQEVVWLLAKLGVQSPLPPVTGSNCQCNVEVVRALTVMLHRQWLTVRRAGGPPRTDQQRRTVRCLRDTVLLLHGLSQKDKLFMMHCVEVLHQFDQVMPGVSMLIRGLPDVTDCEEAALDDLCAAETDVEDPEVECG

- IC50 [3]: 2830 nM
- CL/F [4]: 58.5 mL/min/kg
- IC50 [5]: 1780 nM
- half-life [6]: 7.57 h
- inhibition [11]: 24%
- Vdss(app) [13]: 21.79 L/kg
- IC50 [16]: 441 nM
- half-life [18]: 9.98 h
- IC50 [19]: 7 nM
- Vd [21]: 16.7 L/kg
SMILES: N#CCN1CCC(n2c(=O)cnc3cnc4ccc(-c5ccc(N)nc5)cc4c32)CC1
- Activity [1]: Active
- inhibition [2]: Active
- Activity [7]: Dose-dependent effect
- Activity [8]: Active
- inhibition [9]: Active
- Activity [10]: Active
- Activity [12]: Dose-dependent effect
- inhibition [14]: Active
- Activity [15]: Active
- Activity [17]: Dose-dependent effect
- Activity [20]: Active
- Activity [22]: Active
- Activity [23]: Active
